The species named for experiment [1] is Macaca mulatta. As to the kind of experiment: Selectivity ratio of EC50 for rhesus monkey GCGR to EC50 for rhesus monkey GLP1R.
For experiment [2], the target named is Glucagon receptor (Homo sapiens, UniProt P47871). Description: Agonist activity at human GCGR expressed in frozen cells assessed as increase in cAMP production measured after 1 hr by HitHunter luminescence assay. It counts as functional, cell-based. Background: cAMP levels reflect the balance of adenylyl cyclase and phosphodiesterase activity.
Sequence of Glucagon receptor (P47871 whole entry): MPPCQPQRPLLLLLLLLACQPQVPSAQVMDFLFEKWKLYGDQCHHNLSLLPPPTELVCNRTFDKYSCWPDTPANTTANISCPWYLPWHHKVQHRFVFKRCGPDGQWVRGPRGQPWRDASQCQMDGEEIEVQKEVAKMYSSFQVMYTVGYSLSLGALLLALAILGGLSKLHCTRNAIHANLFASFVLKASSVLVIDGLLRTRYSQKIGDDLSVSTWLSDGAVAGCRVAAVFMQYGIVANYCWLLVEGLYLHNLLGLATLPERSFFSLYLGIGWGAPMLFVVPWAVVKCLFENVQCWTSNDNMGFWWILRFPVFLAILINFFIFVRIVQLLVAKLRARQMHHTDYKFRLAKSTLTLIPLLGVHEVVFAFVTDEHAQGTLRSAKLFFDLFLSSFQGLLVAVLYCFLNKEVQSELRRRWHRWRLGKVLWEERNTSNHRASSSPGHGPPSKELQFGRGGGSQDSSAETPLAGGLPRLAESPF
The target in experiment [3] is Glucagon-like peptide 1 receptor (Homo sapiens, UniProt P43220). As to the kind of experiment: Agonist activity at human GLP1R expressed in frozen cells assessed as increase in cAMP production measured after 1 hr by HitHunter luminescence assay. In kind it is functional, cell-based.
Sequence of Glucagon-like peptide 1 receptor (P43220 whole entry): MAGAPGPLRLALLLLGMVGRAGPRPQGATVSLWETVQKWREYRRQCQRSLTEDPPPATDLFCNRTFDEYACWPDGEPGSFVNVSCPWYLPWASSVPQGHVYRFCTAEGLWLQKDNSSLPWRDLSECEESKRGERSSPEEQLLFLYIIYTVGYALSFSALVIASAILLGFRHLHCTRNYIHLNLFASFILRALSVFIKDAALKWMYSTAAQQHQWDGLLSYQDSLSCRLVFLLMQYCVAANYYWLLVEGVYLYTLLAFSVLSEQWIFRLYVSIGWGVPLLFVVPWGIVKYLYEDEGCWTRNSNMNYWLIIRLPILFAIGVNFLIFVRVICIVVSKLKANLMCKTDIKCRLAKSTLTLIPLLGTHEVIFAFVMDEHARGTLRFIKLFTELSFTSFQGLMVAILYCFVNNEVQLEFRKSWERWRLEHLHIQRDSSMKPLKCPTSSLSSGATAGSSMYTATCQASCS
For experiment [4], the species on record is Homo sapiens. Description: Selectivity ratio of EC50 for human GCGR expressed in frozen cells to EC50 for human GLP1R expressed in frozen cells. It counts as cell-based.
The nature of experiment [5]: Agonist activity at rhesus monkey GCGR. Further details: species or system Macaca mulatta.
Experiment [6] can be described thus: Agonist activity at rhesus monkey GLP1R. Further details: species or system Macaca mulatta.
Experiment [7] has as its system Rhesus monkey. Description: Anti-obesity activity in type 2 diabetes rhesus monkey model assessed as weight loss at 30 ug/kg, sc qd for 3 weeks relative to control. It counts as functional, Macaca mulatta. The settings on record: dose 30 µg/kg.
The test system of experiment [8] is Rhesus monkey. Description: Anti-obesity activity in type 2 diabetes rhesus monkey model assessed as reduction in body weight at 30 ug/kg, sc qd for 1 week and measured during 1 week relative to control. It counts as functional, Macaca mulatta. Further details: scale not given: the % may be the effect or the level left. The note with it: dose 30 µg/kg, time 1 weeks.

Experiment [9] deals with Rhesus monkey. Description: Anti-obesity activity in type 2 diabetes rhesus monkey model assessed as reduction in body weight at 30 ug/kg, sc qd for 2 weeks and measured during second week of dosing relative to control. The settings on record: dose 30 µg/kg. In kind it is functional, Macaca mulatta. Further details: scale not given: the % may be the effect or the level left.

Experiment [10] deals with Rhesus monkey. Description: Anti-obesity activity in type 2 diabetes rhesus monkey model assessed as reduction in body weight at 30 ug/kg, sc qd for 3 weeks and measured during third week of dosing relative to control. In kind it is functional, Macaca mulatta. Further details: scale not given: the % may be the effect or the level left. The settings on record: dose 30 µg/kg.

In experiment [11] the test system is Rhesus monkey. As to the kind of experiment: Anti-obesity activity in type 2 diabetes rhesus monkey model assessed as reduction in cumulative food intake at 30 ug/kg, sc qd for 3 weeks and measured daily for 21 days relative to baseline. Further details: scale not given: the % may be the effect or the level left. In kind it is functional, Macaca mulatta. The settings on record: dose 30 µg/kg.

In experiment [12] the test system is Rhesus monkey. As to the kind of experiment: Antidiabetic activity in type 2 diabetes rhesus monkey model assessed as corrected fasting glucose level at 30 ug/kg, sc qd for 3 weeks and measured on day 22 by intravenous glucose tolerance test. The note with it: dose 30 µg/kg, time 22 day. In kind it is functional, Macaca mulatta. In short, it runs like this: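 Type 2 diabetic rhesus monkeys received daily dosing for 3 weeks, alongside vehicle and a liraglutide benchmark at 30 μg/kg. Fasting plasma glucose was compared with baseline or vehicle, and fasting insulin with vehicle.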

As for `CCCCCCCCCCCCCCCC(=O)N[C@@H](CCC(=O)N[C@@H](CCC(=O)NCCCC[C@H](NC(=O)[C@H](CC(=O)O)NC(=O)[C@H](CO)NC(=O)[C@@H](NC(=O)[C@H](Cc1ccccc1)NC(=O)[C@@H](NC(=O)CNC(=O)[C@H](CCC(N)=O)NC(=O)[C@@H](CO)NC(=O)[C@@H](N)Cc1cnc[nH]1)[C@@H](C)O)[C@@H](C)O)C(=O)N[C@@H](CO)C(=O)N[C@@H](CCCCN)C(=O)N[C@@H](Cc1ccc(O)cc1)C(=O)N[C@@H](CC(C)C)C(=O)N[C@@H](CC(=O)O)C(=O)NC(C)(C)C(=O)N[C@@H](CCCNC(=N)N)C(=O)N[C@@H](C)C(=O)N[C@@H](C)C(=O)N[C@@H](CCC(N)=O)C(=O)N[C@@H](CC(=O)O)C(=O)N[C@@H](Cc1ccccc1)C(=O)N[C@H](C(=O)N[C@@H](CCC(N)=O)C(=O)N[C@@H](Cc1c[nH]c2ccccc12)C(=O)N[C@@H](CC(C)C)C(=O)N[C@@H](CC(C)C)C(=O)N[C@@H](CC(=O)O)C(=O)N[C@H](C(N)=O)[C@@H](C)O)C(C)C)C(=O)O)C(=O)O`, the Ratio EC50 in [1] was 0.5; in [4] it was 1. Further, the EC50 (in general, the concentration that produces a half-maximal response) in experiment [2] was determined as 0.073 nM; in experiment [3], 0.074 nM; in experiment [5], 0.01 nM; in experiment [6], 0.019 nM.

Consider `CCCCCCCCCCCCCCCC(=O)N[C@@H](CCC(=O)N[C@@H](CCC(=O)NCCCC[C@H](NC(=O)[C@H](CC(=O)O)NC(=O)[C@H](CO)NC(=O)[C@@H](NC(=O)[C@H](Cc1ccccc1)NC(=O)[C@@H](NC(=O)CNC(=O)[C@H](CCC(N)=O)NC(=O)C(C)(C)NC(=O)[C@@H](N)Cc1cnc[nH]1)[C@@H](C)O)[C@@H](C)O)C(=O)N[C@@H](CO)C(=O)N[C@@H](CCCCN)C(=O)N[C@@H](Cc1ccc(O)cc1)C(=O)N[C@@H](CC(C)C)C(=O)N[C@@H](CC(=O)O)C(=O)NC(C)(C)C(=O)N[C@@H](CCCNC(=N)N)C(=O)N[C@@H](C)C(=O)N[C@@H](C)C(=O)N[C@@H](CCC(N)=O)C(=O)N[C@@H](CC(=O)O)C(=O)N[C@@H](Cc1ccccc1)C(=O)N[C@H](C(=O)N[C@@H](CCC(N)=O)C(=O)N[C@@H](Cc1c[nH]c2ccccc12)C(=O)N[C@@H](CC(C)C)C(=O)N[C@@H](CC(C)C)C(=O)N[C@@H](CC(N)=O)C(=O)N[C@H](C(=O)N[C@@H](CCCCNC(=O)CC[C@H](N)C(=O)O)C(N)=O)[C@@H](C)O)C(C)C)C(=O)O)C(=O)O`, for which the Ratio EC50 was found to be 2.4 in experiment [1] and 2 in experiment [4]. Also, the EC50 in experiment [2] was 0.058 nM; in experiment [3], 0.029 nM; in experiment [5], 0.334 nM; in experiment [6] it was 0.14 nM.

For the compound `CCCCCCCCCCCCCCCC(=O)N[C@@H](CCC(=O)N[C@@H](CCC(=O)NCCCC[C@H](NC(=O)[C@H](CC(=O)O)NC(=O)[C@H](CO)NC(=O)[C@@H](NC(=O)[C@H](Cc1ccccc1)NC(=O)[C@@H](NC(=O)CNC(=O)[C@H](CCC(N)=O)NC(=O)C(C)(C)NC(=O)[C@@H](N)Cc1cnc[nH]1)[C@@H](C)O)[C@@H](C)O)C(=O)N[C@@H](CO)C(=O)N[C@@H](CCCCN)C(=O)N[C@@H](Cc1ccc(O)cc1)C(=O)N[C@@H](CC(C)C)C(=O)N[C@@H](CC(=O)O)C(=O)NC(C)(C)C(=O)N[C@@H](CCCNC(=N)N)C(=O)N[C@@H](C)C(=O)N[C@@H](C)C(=O)N[C@@H](CCC(N)=O)C(=O)N[C@@H](CC(=O)O)C(=O)N[C@@H](Cc1ccccc1)C(=O)N[C@H](C(=O)N[C@@H](CCC(N)=O)C(=O)N[C@@H](Cc1c[nH]c2ccccc12)C(=O)N[C@@H](CC(C)C)C(=O)N[C@@H](CC(C)C)C(=O)N[C@@H](CC(=O)O)C(=O)N[C@H](C(N)=O)[C@@H](C)O)C(C)C)C(=O)O)C(=O)O`, the figures for the Ratio EC50 in experiment [1] and in experiment [4] were 2.6 and 1.1, respectively. Further, the EC50 was determined as 0.039 nM in [2], 0.034 nM in experiment [3], 0.022 nM in experiment [5] and 0.009 nM in experiment [6].

As to `CCCCCCCCCCCCCCCC(=O)N[C@@H](CCC(=O)N[C@@H](CCC(=O)NCCCC[C@H](NC(=O)[C@H](CC(=O)O)NC(=O)[C@H](CO)NC(=O)[C@@H](NC(=O)[C@H](Cc1ccccc1)NC(=O)[C@@H](NC(=O)CNC(=O)[C@H](CCC(N)=O)NC(=O)[C@@H](CO)NC(=O)[C@@H](N)Cc1cnc[nH]1)[C@@H](C)O)[C@@H](C)O)C(=O)N[C@@H](CO)C(=O)N[C@@H](CCCCN)C(=O)N[C@@H](Cc1ccc(O)cc1)C(=O)N[C@@H](CC(C)C)C(=O)N[C@@H](CC(=O)O)C(=O)N[C@@H](CO)C(=O)N[C@@H](CCCNC(=N)N)C(=O)N[C@@H](C)C(=O)N[C@@H](C)C(=O)N[C@@H](CCC(N)=O)C(=O)N[C@@H](CC(=O)O)C(=O)N[C@@H](Cc1ccccc1)C(=O)N[C@H](C(=O)N[C@@H](CCC(N)=O)C(=O)N[C@@H](Cc1c[nH]c2ccccc12)C(=O)N[C@@H](CC(C)C)C(=O)N[C@@H](CC(C)C)C(=O)N[C@@H](CC(=O)O)C(=O)N[C@H](C(N)=O)[C@@H](C)O)C(C)C)C(=O)O)C(=O)O`, the Ratio EC50 in [1] turned out to be 1; in experiment [4] it was 0.6. Also, the EC50 in experiment [2] was found to be 0.038 nM; in [3], 0.063 nM; in experiment [5] it was 0.021 nM; in experiment [6], 0.02 nM.

Take `CCCCCCCCCCCCCCCC(=O)N[C@@H](CCC(=O)NCCCC[C@H](NC(=O)[C@H](C)NC(=O)[C@H](C)NC(=O)[C@H](CCC(N)=O)NC(=O)CNC(=O)[C@H](CCC(=O)O)NC(=O)[C@H](CC(C)C)NC(=O)[C@H](Cc1ccc(O)cc1)NC(=O)[C@H](CO)NC(=O)[C@H](CO)NC(=O)[C@@H](NC(=O)[C@H](CC(=O)O)NC(=O)[C@H](CO)NC(=O)[C@@H](NC(=O)[C@H](Cc1ccccc1)NC(=O)[C@@H](NC(=O)CNC(=O)[C@H](CCC(=O)O)NC(=O)[C@H](C)NC(=O)[C@@H](N)Cc1cnc[nH]1)[C@@H](C)O)[C@@H](C)O)C(C)C)C(=O)N[C@@H](CCC(=O)O)C(=O)N[C@@H](Cc1ccccc1)C(=O)N[C@H](C(=O)N[C@@H](C)C(=O)N[C@@H](Cc1c[nH]c2ccccc12)C(=O)N[C@@H](CC(C)C)C(=O)N[C@H](C(=O)N[C@@H](CCCNC(=N)N)C(=O)NCC(=O)N[C@@H](CCCNC(=N)N)C(=O)NCC(=O)O)C(C)C)[C@@H](C)CC)C(=O)O` [LIRAGLUTIDE]: the Activity in experiment [7] was found to be 3.3%; in experiment [8] it was 1.7%; in experiment [9] it was 1%; in [10] it was 0.6%; in experiment [11], 32%; in experiment [12] it was 30 mg/dL.

For the origin of these results see ChEMBL document CHEMBL5126614 (ACS Med Chem Lett, 2022).
